The nature of test [1]: Antiviral activity against amantadine-resistant Influenza A virus A/California/07/2009 (H1N1) expressing M2 proton channel S31N mutant infected in MDCK cells harboring ST6Gal1 gene assessed as reduction in plaque formation at 10 uM measured after 2 days post infection by crystal violet staining based assay relative to control. In kind it is functional. Also on record: scale not given: the % may be the effect or the level left. The procedure, abridged: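 ST6Gal I-expressing MDCK monolayers infected with ~100 pfu in DMEM/0.5% BSA, 1 h at 4 °C then 1 h at 37 °C; inoculum removed, PBS wash, overlay of DMEM with 1.2% Avicel and NAT (2.0 μg/mL) containing compound at 10 μM; 2-day incubation; plaque formation expressed as percent of DMSO control.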

Test [2] deals with Matrix protein 2 (Influenza A virus (A/Udorn/307/1972(H3N2))), P0DOF8 [S31N]. In words: Inhibition of Influenza A virus amantadine-resistant M2 proton channel S31N mutant expressed in Xenopus laevis oocyte at 100 uM at pH 5.5 after 2 mins by two-electrode patch clamp assay relative to control. In a few lines: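 Xenopus laevis oocytes microinjected with RNA for AM2-WT or AM2-S31N; channel activated at pH 5.5; two-electrode voltage clamp current recorded after 2 min exposure to 100 μM compound; expressed as percent current inhibition; three repeats on different oocytes, mean reported.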

Test [3] in a line: Antiviral activity against amantadine/oseltamivir-resistant Influenza A virus A/Washington/29/2009 (H1N1) expressing AM2-S31N/neuraminidase-H275Y mutant infected in MDCK cells harboring ST6Gal1 gene assessed as reduction in plaque formation measured after 2 days post infection by crystal violet staining based. In kind it is functional, cell-based.
The test system of a further test is Influenza A virus. Description: Antiviral activity against multidrug-resistant Influenza A virus A/Switzerland/9715293/2013 (H3N2) expressing M2 proton channel S31N mutant infected in MDCK cells harboring ST6Gal1 gene assessed as reduction in plaque formation measured after 2 days post infection by crystal violet staining based. In kind it is functional, cell-based.

For test [4], the system named is Influenza A virus (A/California/07/2009(H1N1)). In words: (§1) Antiviral activity against amantadine-resistant Influenza A virus A/California/07/2009 (H1N1) expressing M2 proton channel S31N mutant infected in MDCK cells harboring ST6Gal1 gene assessed as reduction in plaque formation measured after 2 days post infection by crystal violet staining based. In kind it is functional, cell-based.

For test [5] the test system is unchanged. Description: Antiviral activity against amantadine-resistant Influenza A virus A/California/07/2009 (H1N1) expressing M2 proton channel S31N mutant infected in MDCK cells harboring ST6Gal1 gene assessed as reduction in plaque formation up to 30 uM measured after 2 days post infection by crystal violet staining based. In kind it is functional, cell-based.

Test [6] in a line: as §1. In kind it is functional, cell-based.

This note sets out measurements from ChEMBL document CHEMBL3997811.

Structures are written as SMILES. The source made the active and inactive calls. The calls are words filed in the database; no cut-off is given here.

Regarding `c1cncc(-c2cc(CNC34CC5CC(CC(C5)C3)C4)no2)c1`, in test [1], the Activity came out at 105.5%. In addition, the inhibition (commonly how much of the control response was suppressed) in test [2] worked out at 53%.

Take `Clc1ccc(-c2cc(CNC34CC5CC(CC(C5)C3)C4)no2)s1`: the EC50 (in test [3]; in the test with Influenza A virus) was 200 nM each time. In addition, the Activity in test [1] was 0%; in test [4], “Dose-dependent effect”. In test [2], this compound returned an inhibition of 78.8%.

As for `OC12CC3CC(C1)CC(NCc1cc(-c4cc(Cl)sc4Cl)on1)(C3)C2`, the outcome in test [5] was inactive. For the same compound, in test [1], the Activity was determined as 13.7%. The inhibition in test [2] is 89.9%.

Take `c1ccc2c(-c3cc(CNC45CC6CC(CC(C6)C4)C5)no3)cccc2c1`: in test [1], the Activity turned out to be 36.1%. Also, in test [2], the inhibition is 56.8%.

In the case of `COc1ccc(-c2cc(CNC34CC5CC(CC(C5)C3)C4)no2)cn1`, the Activity in test [1] is on record as 21.7%. In test [2], this compound gave an inhibition of 58%.

As for `FC(F)(F)Oc1cccc(-c2cc(CNC34CC5CC(CC(C5)C3)C4)no2)c1`, the Activity in test [1] was found to be 72.7%. Further, the inhibition in test [2] is 56.7%.

As to `Clc1cc(-c2cc(CNC34CC5CC(CC(C5)C3)C4)no2)c(Cl)s1`, the Activity in test [1] is recorded as 10.1%. The compound also came in with an inhibition in test [2] of 87.7%.

Consider `N#Cc1ccc(-c2cc(CNC34CC5CC(CC(C5)C3)C4)no2)cc1`, for which the Activity in test [1] came to 28%. The compound also showed an inhibition in test [2] of 72.2%.

As for `CSc1cccc(-c2cc(CNC34CC5CC(CC(C5)C3)C4)no2)c1`, the Activity in test [1] stood at 56.3%. In addition, in test [2], the inhibition amounted to 69.6%.

`NC(=O)c1ccc(-c2cc(CNC34CC5CC(CC(C5)C3)C4)no2)cc1`: the Activity in test [1] is 57.1%. The inhibition in test [2] worked out at 47.4%.

With `COC(=O)c1ccc(-c2cc(CNC34CC5CC(CC(C5)C3)C4)no2)cc1`, in test [1], the Activity turned out to be 24.1%. In addition, in test [2], the inhibition worked out at 73.6%.

Consider `c1ccc(-c2cc(CNC34CC5CC(CC(C5)C3)C4)no2)cc1`, for which the Activity in test [1] is 13.5%; in test [4], “Dose-dependent effect”. Besides, in test [6], the EC50 (usually the concentration giving half of the maximal effect) came to 300 nM.

Take `c1ccc(-c2ccc(-c3cc(CNC45CC6CC(CC(C6)C4)C5)no3)cc2)cc1`: in test [1], the Activity is reported as 36%. In addition, the inhibition in test [2] is 45.6%.

With `COc1sccc1-c1cc(CNC23CC4CC(CC(C4)C2)C3)no1`, the Activity in test [1] is given as 7.2%. Moreover, in test [2], the inhibition was 94.2%.

`COc1ccccc1-c1cc(CNC23CC4CC(CC(C4)C2)C3)no1`: the Activity in test [1] came to 62.1%. Besides, in test [2], the inhibition stood at 51.8%.

Regarding `CS(=O)(=O)c1ccccc1-c1cc(CNC23CC4CC(CC(C4)C2)C3)no1`, the Activity in test [1] is on record as 110%. This compound also returned an inhibition in test [2] of 9.8%.

Take `CN(C)c1ccc(-c2cc(CNC34CC5CC(CC(C5)C3)C4)no2)cc1`: in test [1], the Activity is given as 35.7%. In test [2], the inhibition is 83.2%.

As to `Clc1cc(-c2cc(CNC34CC5CC(CC(C5)C3)C4)no2)cs1`, the Activity in test [1] worked out at 10.9%. In test [2], this compound displayed an inhibition of 87.9%.

For the compound `Oc1ccccc1-c1cc(CNC23CC4CC(CC(C4)C2)C3)no1`, the Activity in test [1] is 3.4%; in test [4] it was “Dose-dependent effect”. Further, the inhibition in test [2] amounted to 71.5%. In test [6], the EC50 worked out at 500 nM.

Regarding `OC12CC3CC(C1)CC(NCc1cc(-c4ccccc4Cl)on1)(C3)C2`, the Activity in test [1] was 8.3%; in test [4], “Dose-dependent effect”. In test [2], the inhibition was 87.1%. Besides, the EC50 in test [6] is 900 nM.

Consider `CSc1ccccc1-c1cc(CNC23CC4CC(CC(O)(C4)C2)C3)no1`, for which the Activity is 9.2% in test [1] and “Dose-dependent effect” in test [4]. Further, the inhibition in test [2] worked out at 90.6%. Also, the EC50 in test [6] is 1200 nM.
